From ChEMBL document CHEMBL1221254, “Succinic acid amides as P2-P3 replacements for inhibitors of interleukin-1beta converting enzyme (ICE or caspase 1)” (Bioorg Med Chem Lett, 2010)

Experiments:
[1] = Selectivity ratio of human ICE to caspase 3
[2] = Selectivity ratio of human ICE to caspase 4
[3] = Selectivity ratio of human ICE to caspase 6
[4] = Selectivity ratio of human ICE to caspase 8
Homo sapiens = species: Homo sapiens; assay: Half life in human plasma
[5] = Oral bioavailability in Wistar rat at 25 mg/kg; assay type: ADME, organism-based; conditions: in vivo
Outline: (§1)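 Wistar rats received 25 mg/kg orally in a vehicle of 10% DMSO, 11.25% Trappsol and D5W. Compound was measured in blood by LC/MS.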

[6] = Half life in Wistar rat at 25 mg/kg, po; assay type: ADME, organism-based; parameters: dose 25 mg/kg, route oral; conditions: in vivo; outline: as §1
Caspase-1 [7] = target: T1, Caspase-1 (Homo sapiens, UniProt P29466); assay: Inhibition of human ICE
T1 sequence (P29466 whole entry): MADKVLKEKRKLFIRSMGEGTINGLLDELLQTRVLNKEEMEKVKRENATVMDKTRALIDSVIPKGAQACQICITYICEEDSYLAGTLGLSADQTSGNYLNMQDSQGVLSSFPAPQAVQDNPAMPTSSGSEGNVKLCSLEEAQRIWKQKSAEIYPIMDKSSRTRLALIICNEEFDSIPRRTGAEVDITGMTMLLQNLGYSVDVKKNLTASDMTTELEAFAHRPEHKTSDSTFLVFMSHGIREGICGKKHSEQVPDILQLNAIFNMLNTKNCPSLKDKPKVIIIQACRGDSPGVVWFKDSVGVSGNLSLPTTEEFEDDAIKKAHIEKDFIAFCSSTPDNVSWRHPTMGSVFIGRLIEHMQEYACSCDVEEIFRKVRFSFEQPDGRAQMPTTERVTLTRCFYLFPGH

Caspase-1 [8] = target: T2, Caspase-1 (Mus musculus, UniProt P29452); assay: Inhibition of mouse ICE
T2 sequence (P29452 whole entry): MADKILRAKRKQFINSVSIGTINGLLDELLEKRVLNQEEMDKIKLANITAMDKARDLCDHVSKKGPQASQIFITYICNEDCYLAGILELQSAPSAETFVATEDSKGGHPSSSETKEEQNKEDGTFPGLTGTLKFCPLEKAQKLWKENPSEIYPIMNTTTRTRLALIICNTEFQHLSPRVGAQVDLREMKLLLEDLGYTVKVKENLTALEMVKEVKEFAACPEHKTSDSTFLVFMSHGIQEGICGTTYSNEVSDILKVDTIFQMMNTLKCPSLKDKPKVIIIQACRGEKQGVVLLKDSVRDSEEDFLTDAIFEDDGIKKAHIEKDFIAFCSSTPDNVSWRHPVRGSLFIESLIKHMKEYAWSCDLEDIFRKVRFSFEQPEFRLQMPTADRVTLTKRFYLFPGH

PBMC = assay: Inhibition of LPS-induced IL1-beta production in human PBMC by ELISA; assay type: functional, cell-based
Outline: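 Human PBMC were suspended in RPMI 1640 with glutamine, penicillin, streptomycin and 2% human AB serum, at 10^6 cells per well. Cells were stimulated overnight with 10 ng/mL LPS, with or without inhibitor. Mature IL-1β in the harvested medium was measured by ELISA.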

Mus musculus = assay: Reduction of IL1-beta level in human PBMC cells xenografted SCID mouse at 3 mg/kg, iv after 2 hrs; assay type: functional; parameters: scale not given: the % may be the effect or the level left
Outline: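 huSCID model: SCID mice were injected with human PBMC 15 min before the start. At time zero they received LPS at 5 mg/kg iv. Compound was given at 3 mg/kg iv, and mice were bled at 2 h.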

Compound | Selectivity ratio [1] | Selectivity ratio [2] | Selectivity ratio [3] | Selectivity ratio [4] | half-life (Homo sapiens) | bioavailability [5] | half-life [6] | IC50 (Caspase-1 [7]) | Ki (Caspase-1 [7]) | Ki (Caspase-1 [8]) | IC50 (PBMC) | Activity (Mus musculus)
CCC(C)O[C@@H]1OC(=O)C[C@@H]1NC(=O)[C@@H](CC(=O)NCCc1cccc2ncccc12)C(C)C (some centres undefined) | > 200 | > 200 | > 200 | > 200 | 234 min |  |  |  |  |  |  | 
CCC(C)O[C@H]1OC(=O)C[C@@H]1NC(=O)[C@@H](CC(=O)NCCc1cccc2ncccc12)C(C)C (some centres undefined) | > 200 | > 200 | > 200 | > 200 | 462 min |  |  |  |  |  |  | 
CC(C)[C@H](CC(=O)NCCc1cccc2ncccc12)C(=O)N[C@H]1CC(=O)O[C@@H]1OC1CCCC1 | > 200 | > 200 | > 200 | > 200 | 306 min | 5% |  |  |  |  |  | 
CCOC1OC(=O)C[C@@H]1NC(=O)[C@@H](CC(=O)NCCn1c(C)nc2ccccc21)C(C)C (some centres undefined) | > 200 | > 200 | > 200 | > 200 |  |  | 96 min |  |  |  |  | 
CCCO[C@H]1OC(=O)C[C@@H]1NC(=O)[C@@H](CC(=O)NCCc1cccc2ncccc12)C(C)C | > 200 | > 200 | > 200 | > 200 | 600 min | 35% |  |  |  |  |  | 
CC(=O)N[C@@H](Cc1ccc(O)cc1)C(=O)N[C@H](C(=O)N[C@@H](C)C(=O)N[C@H](C=O)CC(=O)O)C(C)C | > 200 | > 200 | > 200 | > 200 |  |  |  | 17 nM | 0.7 nM | 9 nM | 1200 nM | 69%
CCO[C@H]1OC(=O)C[C@@H]1NC(=O)[C@@H](CC(=O)NCCc1cccc2ncccc12)C(C)C | > 200 | > 200 | > 200 | > 200 | 258 min |  |  |  |  |  |  | 
CCO[C@@H]1OC(=O)C[C@@H]1NC(=O)[C@@H](CC(=O)NCCc1cccc2ncccc12)C(C)C | > 200 | > 200 | > 200 | > 200 | 52.2 min | 25% |  |  |  |  |  | 
CCOC1OC(=O)C[C@@H]1NC(=O)[C@@H](CC(=O)NCCc1c(C)[nH]c2ccccc12)C(C)C (some centres undefined) | > 200 | > 200 | > 200 | > 200 |  |  | 76.2 min |  |  |  |  | 
Cc1nc2ccccc2n1CCNC(=O)C[C@H](C(=O)N[C@H](C=O)CC(=O)O)C(C)C |  |  |  |  |  |  |  | 23.8 nM |  | 18.7 nM | 2900 nM | 68%
CCOC1OC(=O)C[C@@H]1NC(=O)[C@@H](CC(=O)NCCc1cccc2ncccc12)C(C)C (some centres undefined) | > 200 | > 200 | > 200 | > 200 |  |  | 52.2 min |  |  |  |  | 
CC(C)[C@H](CC(=O)NCCc1c[nH]c2ccccc12)C(=O)N[C@H](C=O)CC(=O)O | > 200 | > 200 | > 200 | > 200 |  |  |  | 23.1 nM | 5.02 nM |  |  | 
O=C[C@H](CC(=O)O)NC(=O)[C@@H]1CCCN2C(=O)CC[C@H](NC(=O)c3nccc4ccccc34)C(=O)N12 [VRT-18858] |  |  |  |  |  |  |  | 3.4 nM | 0.6 nM | 7 nM | 380 nM | 62%
CC(C)[C@H](CC(=O)NCCc1c[nH]c2ccc(F)cc12)C(=O)N[C@H](C=O)CC(=O)O | > 200 | > 200 | > 200 | > 200 |  |  |  | 37 nM | 7.9 nM |  |  | 
Cc1ccc2c(c1)ncn2CCNC(=O)C[C@H](C(=O)N[C@H](C=O)CC(=O)O)C(C)C | > 200 | > 200 | > 200 | > 200 |  |  |  | 15.3 nM | 4.85 nM |  |  | 
CCCO[C@@H]1OC(=O)C[C@@H]1NC(=O)[C@@H](CC(=O)NCCc1cccc2ncccc12)C(C)C | > 200 | > 200 | > 200 | > 200 | 120 min | 9% |  |  |  |  |  | 
CC(C)[C@H](CC(=O)N1CCN(c2ccccc2)CC1)C(=O)N[C@H](C=O)CC(=O)O | > 200 | > 200 | > 200 | > 200 |  |  |  | 7810 nM | 1020 nM |  |  | 
CCO[C@@H]1OC(=O)CC1NC(=O)[C@@H]1CCCN2C(=O)CC[C@H](NC(=O)c3nccc4ccccc34)C(=O)N12 (some centres undefined) | > 200 | > 200 | > 200 | > 200 |  |  | 52.2 min |  |  |  |  | 
CC(C)[C@H](CC(=O)NCCc1cccc2ncccc12)C(=O)N[C@H]1CC(=O)O[C@H]1OC1CCCC1 | > 200 | > 200 | > 200 | > 200 | 942 min |  |  |  |  |  |  | 
CC(C)[C@H](CC(=O)N(CCOc1ccccc1)CCC(=O)O)C(=O)N[C@H](C=O)CC(=O)O | > 200 | > 200 | > 200 | > 200 |  |  |  | 114 nM | 9.24 nM |  |  | 
COc1ccc(CCCNC(=O)C[C@H](C(=O)N[C@H](C=O)CC(=O)O)C(C)C)cc1 | > 200 | > 200 | > 200 | > 200 |  |  |  | 410 nM | 70.9 nM |  |  | 
CC(C)[C@H](CC(=O)NCCc1cccc2nc(OCCN(C)C)ccc12)C(=O)N[C@H](C=O)CC(=O)O | > 200 | > 200 | > 200 | > 200 |  |  |  | 102 nM | 16.7 nM |  |  | 
Cc1[nH]c2ccccc2c1CCNC(=O)C[C@H](C(=O)N[C@H](C=O)CC(=O)O)C(C)C |  |  |  |  |  |  |  | 18 nM | 1.29 nM | 13.4 nM | 1500 nM | 54%
CC(C)[C@H](CC(=O)NCCc1cccc2ncccc12)C(=O)N[C@H](C=O)CC(=O)O |  |  |  |  |  |  |  | 5.81 nM | 1.81 nM | 14.4 nM | 650 nM | 52%
